{"data": "Results gathered from unrelated publications", "target": "Prostaglandin G/H synthase 1 (PTGS1, Ovis aries, UniProt P05979)", "observed": "enzyme activity", "action": "inhibitor", "Sequence (P05979 25-600, as in one of the studies)": "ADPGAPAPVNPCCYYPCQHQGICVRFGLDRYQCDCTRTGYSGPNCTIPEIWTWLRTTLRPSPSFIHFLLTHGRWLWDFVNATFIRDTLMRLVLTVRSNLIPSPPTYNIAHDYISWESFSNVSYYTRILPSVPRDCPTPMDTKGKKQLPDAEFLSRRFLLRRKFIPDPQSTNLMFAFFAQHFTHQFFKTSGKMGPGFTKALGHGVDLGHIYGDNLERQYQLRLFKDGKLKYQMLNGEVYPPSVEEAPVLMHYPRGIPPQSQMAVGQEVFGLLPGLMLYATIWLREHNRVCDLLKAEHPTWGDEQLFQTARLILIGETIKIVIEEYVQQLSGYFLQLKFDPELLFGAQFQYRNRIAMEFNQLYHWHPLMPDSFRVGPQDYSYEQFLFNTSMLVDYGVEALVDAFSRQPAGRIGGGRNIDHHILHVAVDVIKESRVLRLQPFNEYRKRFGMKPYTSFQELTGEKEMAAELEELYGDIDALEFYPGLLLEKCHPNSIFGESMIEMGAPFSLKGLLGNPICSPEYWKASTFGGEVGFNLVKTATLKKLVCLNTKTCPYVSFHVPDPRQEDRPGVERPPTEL", "note": "Compare with care: the assays were run in different laboratories."}
{"Structure (SMILES)": "CC(C)Cc1ccc(-c2nn(-c3ccc(S(C)(=O)=O)cc3)cc2/C=N/N=c2\\[nH]c(-c3ccc([N+](=O)[O-])cc3)cs2)cc1", "IC50": "34.4 µM"}
{"Structure (SMILES)": "COc1ccccc1-c1ccc(F)c(OC(F)(F)F)c1", "test": "absorbance", "IC50": "10.8 µM"}
{"Structure (SMILES)": "CS(=O)(=O)c1ccc(-c2nc3ccccn3c2Nc2ccc(Cl)cc2)cc1", "test": "fluorescence", "IC50": "34.3 µM"}
{"Structure (SMILES)": "CS(=O)(=O)c1ccc(-n2cc(/C=N/N=c3\\[nH]c(-c4ccc([N+](=O)[O-])cc4)cs3)c(-c3ccc([N+](=O)[O-])cc3)n2)cc1", "IC50": "38.5 µM"}
{"Structure (SMILES)": "COc1ccccc1-c1cccc([N+](=O)[O-])c1F", "test": "absorbance", "IC50": "9.34 µM"}
{"Structure (SMILES)": "Cc1ccc(Nc2c(-c3ccc(S(C)(=O)=O)cc3)nc3ccccn23)cc1", "test": "fluorescence", "IC50": "23.1 µM"}
{"Structure (SMILES)": "C[C@@H]1O[C@@H](O[C@H]2[C@H](Oc3c(-c4ccc(O)cc4)oc4cc(O)cc(O)c4c3=O)O[C@H](CO[C@@H]3O[C@H](CO)[C@@H](O)[C@H](O)[C@H]3O)[C@@H](O)[C@@H]2O)[C@H](O)[C@H](O)[C@H]1O", "test": "absorbance", "IC50": "21.8 µM"}
{"Structure (SMILES)": "CS(=O)(=O)c1ccc(-n2cc(C=N/N=c3\\[nH]c(-c4ccc(Br)cc4)cs3)c(-c3ccc([N+](=O)[O-])cc3)n2)cc1", "IC50": "68.2 µM"}
{"Structure (SMILES)": "COc1ccc(F)c(-c2ccccc2F)c1", "test": "absorbance", "IC50": "9.98 µM"}
{"Structure (SMILES)": "Cc1ccc(-c2nc3ccccc3s2)c(-c2ccc(S(C)(=O)=O)cc2)c1", "test": "absorbance", "IC50": "> 100 µM"}
{"Structure (SMILES)": "COc1ccccc1-c1ccc(F)c(C(F)(F)F)c1", "test": "absorbance", "IC50": "9.99 µM"}
{"Structure (SMILES)": "CS(=O)(=O)c1ccc(-c2ncccc2-c2nc3ccccc3s2)cc1", "test": "absorbance", "IC50": "> 100 µM"}
{"Structure (SMILES)": "Cc1ccc(Nc2c(-c3ccc(S(C)(=O)=O)cc3)nc3c(C)cccn23)cc1", "test": "fluorescence", "IC50": "35.6 µM"}
{"Structure (SMILES)": "Cc1ccc(-c2nc3ccccc3s2)c(-c2ccc(S(N)(=O)=O)cc2)c1", "test": "absorbance", "IC50": "> 100 µM"}
{"Structure (SMILES)": "O=[N+]([O-])c1ccc(-c2ccccc2F)cc1", "test": "absorbance", "IC50": "10.1 µM"}
{"Structure (SMILES)": "Cc1cccn2c(Nc3ccccc3)c(-c3ccc(S(C)(=O)=O)cc3)nc12", "test": "fluorescence", "IC50": "35.6 µM"}
{"Structure (SMILES)": "CSc1ccc(/C=C2\\C=C(CC(=O)NS(=O)(=O)C(F)(F)F)c3cc(F)ccc32)cc1", "IC50": "0.7 to 1 µM"}
{"Structure (SMILES)": "Cc1cccc2nc(-c3ccc(S(C)(=O)=O)cc3)c(Nc3ccc(Cl)cc3)n12", "test": "fluorescence", "IC50": "27.1 µM"}
{"Structure (SMILES)": "O=C(O)CC1=C/C(=C\\c2cccc(-c3ccc(F)cc3)n2)c2ccc(F)cc21", "IC50": "9.3 µM"}
{"Structure (SMILES)": "Cc1ccn2c(Nc3ccc(F)cc3)c(-c3ccc(S(C)(=O)=O)cc3)nc2c1", "test": "fluorescence", "IC50": "33.6 µM"}
{"Structure (SMILES)": "CC(C)Cc1ccc(-c2nn(-c3ccc(S(C)(=O)=O)cc3)cc2/C=N/N=c2\\[nH]c(-c3ccc(Br)cc3)cs2)cc1", "IC50": "27.5 µM"}
{"Structure (SMILES)": "COc1ccc(Nc2c(-c3ccc(S(C)(=O)=O)cc3)nc3c(C)cccn23)cc1", "test": "fluorescence", "IC50": "30 µM"}
{"Structure (SMILES)": "CS(=O)(=O)c1ccc(-n2cc(/C=N/N=c3\\[nH]c(-c4ccc([N+](=O)[O-])cc4)cs3)c(-c3ccc(Br)cc3)n2)cc1", "IC50": "24.5 µM"}
{"Structure (SMILES)": "CSc1ccc(/C=C2\\C=C(CC(=O)NS(=O)(=O)c3ccc4ccccc4c3)c3cc(F)ccc32)cc1", "IC50": "2 µM"}
